For assay [1], the system named is HEK-293T. Briefly: Induction of heat shock response in GFP-tagged human 293T cells at 1 uM after overnight incubation by luciferase reporter gene based luminometric method. It is filed as functional, cell-based. The procedure, abridged: (§1)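 Heat-shock reporter 293T cells (GFP–firefly luciferase under HSP70B′ promoter elements, FACS-enriched high responders) were seeded at 20 000 cells/well in 384-well plates and exposed to compounds at 1.0 or 5.0 μM overnight. Luciferase activity measured by luminometer. Maximal induction expressed as fold over control (Log2), mean of two biological replicates.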
(In general: A reporter such as luciferase makes a cellular process visible.)

The nature of assay [2]: Cytotoxicity against human CHP100 cells assessed as reduction in cell viability after 24 hrs by resazurin dye based Alamar blue assay. The class given is functional. Conditions: CHP100, 24 h.
Assay [3] concerns HEK-293T. Briefly: Cytotoxicity against human 293T cells assessed as reduction in cell viability after 72 hrs by resazurin dye based Alamar blue assay. It is filed as functional. On the technique in general: Alamar Blue is a resazurin reagent that responds to reducing activity.
Assay [4] concerns HEK-293T. Briefly: Ratio of induction of heat shock response in GFP-tagged human 293T cells to IC50 for cytotoxicity against human 293T cells. The class given is functional.
For assay [5], the system named is HEK-293T. Briefly: Induction of heat shock response in GFP-tagged human 293T cells at 1 to 5 uM after overnight incubation by luciferase reporter gene based luminometric method. The class given is functional, cell-based. The procedure, abridged: as §1
Assay [6] concerns HEK-293T. In words: Induction of heat shock response in GFP-tagged human 293T cells after overnight incubation by luciferase reporter gene based luminometric method relative to control. The class given is functional.
For assay [7], the system named is HEK-293T. Briefly: Induction of heat shock response in GFP-tagged human 293T cells at 5 uM after overnight incubation by luciferase reporter gene based luminometric method. It is filed as functional, cell-based. The procedure, abridged: as §1

The record followed here is ChEMBL document CHEMBL4251686, “Withaferin A and Withanolide D Analogues with Dual Heat-Shock-Inducing and Cytotoxic Activities: Semisynthesis and Biological Evaluation” (J Nat Prod, 2018).

Calls of active or inactive are those of the source. No cut-off for these calls is given here. Residues, ends and D or L forms follow the SMILES beside them. *: point of attachment. Cbz = O=C(OCc1ccccc1)*

For orientation: IC50 means the midpoint of a concentration-inhibition curve. Turning to `CC(=O)O[C@H]1C=CC(=O)[C@]2(C)[C@H]3CC[C@]4(C)[C@@H]([C@@](C)(O)[C@H]5CC(C)=C(C)C(=O)O5)CC[C@H]4[C@@H]3C[C@H]3O[C@]132`, in the assay with HEK-293T [1], the outcome was Active. For the same compound, the IC50 was determined as 0.292 µM in assay [2] and 0.141 µM with HEK-293T [3]. The Ratio in the assay on HEK-293T [4] is reported as 0.5.

With `CC(=O)OCC1=C(C)C[C@H]([C@@H](C)[C@H]2[C@@H](OC(C)=O)C[C@H]3[C@@H]4C[C@H](I)[C@]5(O)[C@@H](OC(C)=O)C=CC(=O)[C@]5(C)[C@H]4CC[C@]23C)OC1=O`, in the assay on HEK-293T [5], the result was Active. Also, the results for the IC50 (in assay [2]; with HEK-293T [3]) were 0.466 µM and 0.417 µM, respectively. In the assay with HEK-293T [6], this compound showed an AUC of 235. In addition, in the assay on HEK-293T [4], the Ratio was determined as 0.56.

For the compound `CC1=C(C)C(=O)O[C@@H]([C@](C)(O)[C@H]2CC[C@H]3[C@@H]4C[C@H]5O[C@]56C(=O)C=CC(=O)[C@]6(C)[C@H]4CC[C@]23C)C1`, the outcome with HEK-293T [1] was Active.

Turning to `CC1=C(C)C(=O)O[C@@H]([C@](C)(O)[C@H]2CC[C@H]3[C@@H]4C[C@H]5O[C@]56[C@@H](O)C=CC(=O)[C@]6(C)[C@H]4CC[C@]23C)C1` [WITHANOLIDE D], the result in the assay with HEK-293T [1] was Active. Moreover, the IC50 in assay [2] worked out at 0.324 µM; in the assay with HEK-293T [3] it was 0.71 µM. The AUC in the assay on HEK-293T [6] worked out at 13. Besides, the Ratio in the assay with HEK-293T [4] stood at 0.02.

Take `CC(=O)OCC1=C(C)C[C@H]([C@@H](C)[C@H]2CC[C@H]3[C@@H]4C[C@H]5O[C@]56[C@H](OC(C)=O)C=CC(=O)[C@]6(C)[C@H]4CC[C@]23C)OC1=O`: the outcome with HEK-293T [5] was Active.

As for `CC(=O)OCC1=C(C)C[C@H]([C@@H](C)[C@H]2CC[C@H]3[C@@H]4C[C@H]5O[C@]56[C@@H](OC(C)=O)C=CC(=O)[C@]6(C)[C@H]4CC[C@]23C)OC1=O`, in the assay on HEK-293T [5], the result was Active. This compound also had an AUC in the assay with HEK-293T [6] of 351.

Regarding `CC1=C(CO)C(=O)O[C@@H]([C@@H](C)[C@H]2CC[C@H]3[C@@H]4C[C@H]5O[C@]56[C@H](O)C=CC(=O)[C@]6(C)[C@H]4CC[C@]23C)C1`, the outcome in the assay on HEK-293T [7] was Active. Besides, the figures for the IC50 (in assay [2]; in the assay on HEK-293T [3]) were 0.311 µM and 0.25 µM, respectively. This compound also gave an AUC in the assay on HEK-293T [6] of 44. Further, the Ratio in the assay with HEK-293T [4] stood at 0.18.

For `CC(=O)OCC1=C(C)C[C@H]([C@@H](C)[C@H]2[C@@H](OC(C)=O)C[C@H]3[C@@H]4C[C@H]5O[C@]56[C@@H](OC(C)=O)C=CC(=O)[C@]6(C)[C@H]4CC[C@]23C)OC1=O`, in the assay with HEK-293T [5], the outcome was Active. Moreover, the IC50 in assay [2] worked out at 0.059 µM; in the assay on HEK-293T [3], 0.088 µM. Moreover, the AUC with HEK-293T [6] turned out to be 196. Besides, in the assay with HEK-293T [4], the Ratio is listed as 2.23.

For the compound `CC(=O)O[C@H]1C[C@H]2[C@@H]3C[C@H]4O[C@]45[C@@H](OC(C)=O)C=CC(=O)[C@]5(C)[C@H]3CC[C@]2(C)[C@H]1[C@@](C)(O)[C@H]1CC(C)=C(C)C(=O)O1`, the outcome in the assay with HEK-293T [1] was Active.

Turning to `CC(C)C[C@@H](C=O)NC(=O)[C@H](CC(C)C)NC(=O)[C@H](CC(C)C)NC(=O)OCc1ccccc1` [MG-132] (Cbz-Leu-Leu-Leu-aldehyde), in the assay on HEK-293T [6], the AUC stood at 332.

On to `CC(=O)OCC1=C(C)C[C@H]([C@@H](C)[C@H]2CC[C@H]3[C@@H]4C[C@H]5O[C@]56[C@@H](OC(C)=O)C=CC(=O)[C@]6(C)[C@H]4C[C@@H](OC(C)=O)[C@]23C)OC1=O`, for which the result with HEK-293T [5] was Active. The IC50 amounted to 0.12 µM in assay [2] and 0.116 µM in the assay on HEK-293T [3]. Further, in the assay with HEK-293T [6], the AUC stood at 419. Moreover, the Ratio in the assay on HEK-293T [4] is 3.61.

As for `CC(C)c1cc(-c2n[nH]c(=O)n2-c2ccc3c(ccn3C)c2)c(O)cc1O` [GANETESPIB], the AUC in the assay on HEK-293T [6] stood at 59.

Take `CC1=C(CO)C(=O)O[C@@H]([C@@H](C)[C@H]2CC[C@H]3[C@@H]4C[C@H]5O[C@]56[C@@H](O)C=CC(=O)[C@]6(C)[C@H]4CC[C@]23C)C1` [WITHAFERIN A]: in the assay on HEK-293T [5], the result was Active. For the same compound, the IC50 turned out to be 0.424 µM in assay [2] and 0.299 µM in the assay on HEK-293T [3]. In the assay with HEK-293T [6], the AUC is on record as 68. The Ratio in the assay on HEK-293T [4] is listed as 0.23.
